Assay results: ChEMBL document CHEMBL1132294, “Derivatives of the new ring system indolo[1,2-c]benzo[1,2,3]triazine with potent antitumor and antimicrobial activity” (J Med Chem, 1999)
In brackets after ≈: the same amount, converted by molar mass.

What was measured:
MT4 = test: Antitumor activity was evaluated against leukemia cell line MT-4(human CD4+ T cells expressing the TAT gene of HTLV-1).; assay type: functional, cell-based
How it was run: (§1)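 Exponentially growing leukemia/lymphoma cells resuspended at 1×10⁵ cells/mL in RPMI with serial drug dilutions. Viability by MTT after 4 days at 37 °C. Concentration giving 50% growth inhibition versus untreated controls found by linear regression. Mean of at least three experiments.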

KB [1] = test: Antiproliferative activity against drug-resistant tumor cell line KBCamp.; assay type: functional, cell-based; details: Homo sapiens
How it was run: (§2)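 Solid-tumour and KB lines: exponentially growing cells seeded at 5×10⁴ cells/mL, allowed to adhere 16 h, then serial drug dilutions added. Viability by MTT after 4 days. Growth expressed as % of untreated controls, 50% inhibitory concentration by linear regression. Untreated cells undergo at least three rounds of multiplication.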

HeLa = test: Antitumor activity was evaluated against human cervix carcinoma cell line HeLa.; assay type: functional, cell-based; how it was run: as §2
Homo sapiens [2] = organism: Homo sapiens; test: In vitro Antiproliferative activity against peripheral blood lymphocytes (PBL) after stimulating PBL with PHA and then resuspending in IL-2-containing medium in the presence of compound.; assay type: functional
How it was run: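 PBL from HIV-negative donors, isolated on Ficoll-Hypaque and rested overnight. Stimulated with PHA 2.5 μg/mL for 24 h, diluted to 1×10⁵ cells/mL in medium with PHA, IL-2 50 U/mL and compound. Viable cells counted after 6 days. Mean ±SD of three experiments.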

Lymphoblastoid cell = test: Cytotoxicity was evaluated against lymphoblastoid cell line.; assay type: functional; details: Homo sapiens
Candida albicans = test: Antimycotic activity against Candida albicans was evaluated as minimum inhibitory concentration of compound at which no macroscopic signs of fungal growth were detected; assay type: functional
How it was run: (§3)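 Yeast inocula from 30 h Sabouraud dextrose broth cultures at 37 °C, diluted to 5×10³ cells/mL. Dermatophyte inocula from 5-day cultures, homogenized and diluted to 0.05 OD₅₉₀/mL. Inocula added to medium with serial dilutions, incubated at 37 °C, read visually at 2 days (yeast) or 3 days (dermatophytes). Mean of at least three experiments.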

5637 = test: Antitumor activity was evaluated against human bladder carcinoma cell line 5637.; assay type: functional, cell-based; how it was run: as §2
CCRF-CEM = test: Antitumor activity was evaluated against leukemia cell line CCRF-CEM(human acute T lymphoblastic leukemia).; assay type: functional, cell-based
How it was run: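 Exponentially growing leukemia/lymphoma cells resuspended at 1×10⁵ cells/mL in RPMI with serial drug dilutions. Viability by MTT after 4 days at 37 °C. Mean of at least three experiments.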

[3] = test system: Mycolicibacterium smegmatis; test: Antibacterial activity was evaluated against Mycobacterium smegmatis; assay type: functional
How it was run: (§4)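 Mycobacterial suspension (turbidity of 1 McFarland standard, 10⁸ CFU/mL) added to Middlebrook 7H9 with 0.5% glycerol, 10% OADC and serial compound dilutions. Incubated at 37 °C, 1 day for M. smegmatis and M. fortuitum, 9 days for MAC. Viable mycobacteria counted by MTT. MIC given as mean of at least three separate experiments.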

[4] = test system: Mycobacterium tuberculosis; test: Antibacterial activity was evaluated against Mycobacterium tuberculosis (ATCC); assay type: functional
How it was run: (§5)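 Broth microdilution in Middlebrook 7H9 with 0.5% glycerol and 10% OADC, containing serial concentrations of compound (diluted in medium from a DMSO solution). Plates were incubated 9 days at 37 °C, and viable bacteria were read by MTT. MIC is the mean of at least three separate experiments.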

Salmonella = test: Antibacterial activity was evaluated against salmonella.; assay type: functional
How it was run: (§6)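 Recent clinical isolates grown in nutrient broth, pH 7.2, inoculum 10³ bacterial cells/tube, with serial compound dilutions. […] Mean of at least three separate experiments.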

MOLT-4 = test: Antitumor activity was evaluated against leukemia cell line MOLT-4(human acute T lymphoblastic leukemia); assay type: functional, cell-based; how it was run: as §1
Streptococcus = test: Antibacterial activity was evaluated against streptococcus.; assay type: functional; how it was run: as §6
Trichophyton benhamiae = test: Antimycotic activity against Trichophyton mentagrophytes was evaluated. MIC was defined as compound concentration at which no macroscopic signs of fungal growth were detected.; assay type: functional, Arthroderma benhamiae; how it was run: as §3
ACHN = test: Antitumor activity was evaluated against human renal adenocarcinoma cell line ACHN.; assay type: functional, cell-based; how it was run: as §2
KB [5] = test: Antiproliferative activity against drug-resistant tumor cell line KBV20C.; assay type: functional, cell-based; details: Homo sapiens; how it was run: as §2
HT-29 = test: Antitumor activity was evaluated against human colon adenocarcinoma cell line HT-29.; assay type: functional, cell-based; how it was run: as §2
L1210 = test: Antitumor activity was evaluated against leukemia cell line L1210 (mouse leukemia).; assay type: functional, cell-based; how it was run: as §1
CCRF-SB = test: Antitumor activity was evaluated against leukemia cell line CCRF-SB(human acute B lymphoblastic leukemia).; assay type: functional, cell-based; how it was run: as §1
KB [6] = test: Antiproliferative activity against drug-resistant tumor cell line KBwt.; assay type: functional, cell-based; details: Homo sapiens; how it was run: as §2
Staphylococcus = test: Antibacterial activity was evaluated against staphylococcus; assay type: functional; how it was run: as §6
IMR-32 = test: Antitumor activity was evaluated against human neuroblastoma cell line IMR-32.; assay type: functional, cell-based; how it was run: as §2
[7] = test system: Mycobacterium tuberculosis; test: Antibacterial activity was evaluated against Mycobacterium tuberculosis (clinical isolate 1104); assay type: functional; how it was run: as §5
Aspergillus fumigatus = test: Antimycotic activity against Aspergillus fumigatus was evaluated as compound minimum inhibitory concentration at which no macroscopic signs of fungal growth were detected.; assay type: functional
KB [8] = test: Antiproliferative activity against drug-resistant tumor cell line KB7D.; assay type: functional, cell-based; details: Homo sapiens; how it was run: as §2
Mycobacterium = test: Antibacterial activity was evaluated against MAC (Mycobacterium Avium Complex ); assay type: functional; how it was run: as §4
Candida tropicalis = test: Antimycotic activity against Candida paratropicalis was evaluated. MIC was defined as compound concentration at which no macroscopic signs of fungal growth were detected.; assay type: functional; how it was run: as §3
KB [9] = test: Antiproliferative activity against drug-resistant tumor cell line KBMDR.; assay type: functional, cell-based; details: Homo sapiens; how it was run: as §2
Cryptococcus neoformans = test: Antimycotic activity against Cryptococcus neoformans was evaluated. MIC was defined as compound concentration at which no macroscopic signs of fungal growth were detected.; assay type: functional; how it was run: as §3
WIL2-NS = test: Antitumor activity was evaluated against lymphoma cell line Wil2-NS (human splenic B lymphoblastoid cells).; assay type: functional, cell-based; how it was run: as §1
Candida parapsilosis = test: Antimycotic activity against Candida parapsilosis was evaluated as compound concentration at which no macroscopic signs of fungal growth were detected; assay type: functional; details: Lodderomyces parapsilosis; how it was run: as §3
Shigella = test: Antibacterial activity was evaluated against shigella.; assay type: functional; how it was run: as §6
[10] = test system: Mycolicibacterium fortuitum; test: Antibacterial activity was evaluated against Mycobacterium fortuitum.; assay type: functional; how it was run: as §4
Homo sapiens [11] = organism: Homo sapiens; test: In vitro Antiproliferative activity against peripheral blood lymphocytes (PBL) by treating PBL with compound for 3 days, then stimulating with PHA and then resuspending in compound free medium.; assay type: functional; details: 72 h
How it was run: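 Resting donor PBL held at 1×10⁶ cells/mL and treated with compound for up to 3 days, then washed. Stimulated with PHA for 24 h, diluted to 1×10⁵ cells/mL in drug-free medium with PHA and IL-2. Viability read after 6 days at 37 °C. Mean ±SD of three experiments.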

CHO-K1 = test: Antitumor activity was evaluated against Chinese hamster ovary carcinoma cell line CHO-K1.; assay type: functional, cell-based; details: Cricetulus griseus; how it was run: as §2

O=Nc1c2cc(Cl)ccc2n2nnc3ccccc3c12
IC50 (MT4): 500 nM
IC50 (KB [1]): 1900 nM
IC50 (HeLa): 2.7 µM
CC50 (Homo sapiens [2]): 200 nM
CC50 (Lymphoblastoid cell): 350 nM
MIC (Candida albicans): > 200 µM
IC50 5637: 300 nM
IC50 (CCRF-CEM): 0.08 µM
MIC [3]: > 5 µM
MIC [4]: 4.7 µM (≈ 1.33 µg/mL)
MIC (Salmonella): > 200 µM
IC50 (MOLT-4): 200 nM
MIC (Streptococcus): 0.8 µM (≈ 0.226 µg/mL)
MIC (Trichophyton benhamiae): > 200 µM
IC50 (ACHN): 2.6 µM
IC50 (KB [5]): 2100 nM
IC50 (HT-29): 1.3 µM
IC50 (L1210): 0.7 µM
IC50 (CCRF-SB): 0.4 µM
IC50 (KB [6]): 1800 nM
MIC (Staphylococcus): 0.4 µM (≈ 0.113 µg/mL)
IC50 (IMR-32): 800 nM
MIC [7]: > 10 µM
MIC (Aspergillus fumigatus): > 200 µM
IC50 (KB [8]): 1700 nM
MIC (Mycobacterium): 0.6 µM (≈ 0.17 µg/mL)
MIC (Candida tropicalis): > 200 µM
IC50 (KB [9]): 1100 nM
MIC (Cryptococcus neoformans): > 200 µM
IC50 (WIL2-NS): 200 nM
MIC (Candida parapsilosis): > 200 µM
MIC (Shigella): > 200 µM
MIC [10]: > 5 µM
CC50 (Homo sapiens [11]): 900 nM
IC50 (CHO-K1): 1.6 µM

O=Nc1c2cc([N+](=O)[O-])ccc2n2nnc3ccccc3c12
IC50 (MT4): 1200 nM
IC50 (HeLa): 16 µM
MIC (Candida albicans): 66 µM (≈ 19.4 µg/mL)
IC50 5637: 29000 nM
IC50 (CCRF-CEM): 8.2 µM
MIC (Salmonella): > 200 µM
IC50 (MOLT-4): 6600 nM
MIC (Streptococcus): 0.09 µM (≈ 0.0264 µg/mL)
MIC (Trichophyton benhamiae): 66 µM (≈ 19.4 µg/mL)
IC50 (ACHN): > 50 µM
IC50 (HT-29): 18 µM
IC50 (L1210): 9.2 µM
IC50 (CCRF-SB): 11 µM
MIC (Staphylococcus): 0.09 µM (≈ 0.0264 µg/mL)
IC50 (IMR-32): 12000 nM
MIC (Aspergillus fumigatus): > 200 µM
MIC (Candida tropicalis): 22 µM (≈ 6.45 µg/mL)
MIC (Cryptococcus neoformans): 7.4 µM (≈ 2.17 µg/mL)
IC50 (WIL2-NS): 12000 nM
MIC (Candida parapsilosis): 66 µM (≈ 19.4 µg/mL)
MIC (Shigella): > 200 µM
MIC [10]: > 5 µM
IC50 (CHO-K1): 42 µM

O=Nc1c2ccccc2n2nnc3ccc(Cl)cc3c12
IC50 (MT4): 1700 nM
IC50 (HeLa): 5.4 µM
MIC (Candida albicans): 150 µM (≈ 42.4 µg/mL)
IC50 5637: 2100 nM
IC50 (CCRF-CEM): 5 µM
MIC [3]: 4.2 µM (≈ 1.19 µg/mL)
MIC [4]: 1.8 µM (≈ 0.509 µg/mL)
MIC (Salmonella): > 200 µM
IC50 (MOLT-4): 2000 nM
MIC (Streptococcus): 0.1 µM (≈ 0.0283 µg/mL)
MIC (Trichophyton benhamiae): 9.4 µM (≈ 2.66 µg/mL)
IC50 (ACHN): 11 µM
IC50 (HT-29): 24 µM
IC50 (L1210): 7.4 µM
IC50 (CCRF-SB): 7 µM
MIC (Staphylococcus): 0.05 µM (≈ 0.0141 µg/mL)
IC50 (IMR-32): 2300 nM
MIC [7]: 1.6 µM (≈ 0.452 µg/mL)
MIC (Aspergillus fumigatus): 9.4 µM (≈ 2.66 µg/mL)
MIC (Mycobacterium): 2.5 µM (≈ 0.707 µg/mL)
MIC (Candida tropicalis): 150 µM (≈ 42.4 µg/mL)
MIC (Cryptococcus neoformans): 0.8 µM (≈ 0.226 µg/mL)
IC50 (WIL2-NS): 2700 nM
MIC (Candida parapsilosis): 19 µM (≈ 5.37 µg/mL)
MIC (Shigella): > 200 µM
MIC [10]: > 5 µM
IC50 (CHO-K1): 31 µM
